# High-throughput results: PubChem BioAssay, Broad Institute
# The list is not random: actives were taken first. Their share in the collection is about 1.2%.
# CAL PDZ FP-1: CAL PDZ peptide-binding inhibitors, primary screen, biochemical, fluorescence polarization, Cer-tagged CAL PDZ, HTS | Golgi-associated PDZ and coiled-coil motif-containing protein (Homo sapiens), Q9HD26 | inhibition, % at 20 µM | hit rate 0.02% among 330,000 | purified CAL PDZ, TMR-peptide fluorescence polarization, 1 h;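 active = highest replicate inhibition of at least 40%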;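 also: plate controls were DMSO neutral control wells for no effect and unlabeled competitor peptide control wells for full effect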
#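 Material – purified CerCALP PDZ construct · Detection – FP readout, S and P plane fluorescence · Measure – percent inhibition from loss of millipolarization · Controls – unlabelled peptide for full inhibition, DMSO wells as neutral · Probe or stimulus – TMR-labelled reporter peptide T*-PRC34 bound in PDZ groove · Times – 1 h at RT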
# CAL PDZ FP-2: untagged CAL PDZ binding inhibitors, primary screen, biochemical, fluorescence polarization, HTS; Golgi-associated PDZ and coiled-coil motif-containing protein (Homo sapiens), Q9HD26; purified CAL PDZ, TMR-peptide fluorescence polarization, 1 h; inhibition, % at 24.9 µM; hit rate 0.92% among 300,000; AID 602252, 2012;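 active = mean inhibition of at least 30% with at least half of replicates also reaching 30%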;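 also: 0% = DMSO neutral control and 100% = excess unlabeled competitor peptide PRC23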
# ARNT-TACC3 inh: disruptors of ARNT/TACC3 protein interaction, primary screen, biochemical, AlphaScreen, single concentration | inhibition, % at 9.99 µM | AID 623870, 2012 | Transforming acidic coiled-coil-containing protein 3 (Homo sapiens), Q9Y6A5 | AlphaScreen His-ARNT PAS-B/GST-TACC3 binding, luminescence; TACC3 fragment carries E629A point mutation | hit rate 0.66% among 390,000;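 active = mean inhibition of replicates at least 50% and at least half of replicates each reaching 50%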;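 also: 0% = complete ARNT plus TACC3 wells and 100% = ARNT alone without TACC3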
# Numbers without * were called inactive; nt = no result shown; + = active, no number.
SMILES,CAL PDZ FP-1,CAL PDZ FP-2,ARNT-TACC3 inh
CO[C@H]1CN(C)C(=O)c2ccc(NS(=O)(=O)c3cccc(F)c3)cc2OC[C@H](C)N(C(=O)Cc2cccnc2)C[C@H]1C,nt,nt,9
COC(=O)c1sccc1NC(=O)CC1NCCNC1=O (stereo not given),-1,130*,1
C[C@@H]1CN([C@H](C)CO)C(=O)c2cc(NC(=O)Nc3ccc(C(F)(F)F)cc3)ccc2O[C@@H](C)CCCCO[C@@H]1CN(C)C(=O)CCCN(C)C,nt,nt,-2
C/C=C/c1ccc([C@@H]2[C@@H](CNC(=O)CC)N(C(=O)COC)[C@H]2CO)cc1,nt,nt,0
Cc1nonc1C(=O)N/N=C/c1ccncc1,-1,2,-3
O=C(COc1ccc(Cl)cc1)Nc1nnc(C2=COCCO2)o1,-1,-1,47*
NS(=O)(=O)c1ccc(NC(=O)COC(=O)CCCN2C(=O)c3cccc4cccc(c34)C2=O)cc1,-2,60*,-1
C[C@H]1CN([C@@H](C)CO)S(=O)(=O)c2ccc(-c3ccncc3)cc2O[C@@H]1CN(C)C(=O)CN(C)C,nt,nt,9
COc1ccc(C(=O)Nc2ccc3c(c2)OC[C@H](C)NC[C@@H](C)[C@H](OC)CN(C)C3=O)cc1,nt,nt,-5
Oc1ccc(/C=N/N2CCN(c3ccccn3)CC2)cc1,-2,-2,-4
C/C=C/c1ccc([C@@H]2[C@H](CO)N(S(C)(=O)=O)[C@H]2CN(CC)C(C)=O)cc1,nt,nt,2
N#C/C(=C\c1ccncc1)C(N)=O,0,-3,0
CC(C)(C)c1ccc(C(=O)NC(=S)Nc2ccc(N3CCOCC3)cc2)cc1,1,33*,-11
CCC(=O)NC(c1ccccc1OC)c1ccc2cccnc2c1O (stereo not given),-4,-1,33
O=C(CSc1nnc(CNC(=O)c2cccs2)o1)Nc1ccc(Br)cc1,-2,44*,5
O=C1C(Cl)=C(NCCN2CCOCC2)C(=O)c2ccccc21,0,0,66*
CO[C@@H]1CN(C)C(=O)c2cc(NC(=O)C3CC3)ccc2OC[C@@H](C)N(CC2CCCC2)C[C@@H]1C,nt,nt,-6
CO[C@@H]1CN(C)C(=O)c2ccc(NC(=O)C3CCCC3)cc2OC[C@H](C)N(S(C)(=O)=O)C[C@H]1C,nt,nt,-3
COc1ccc(-c2cn(CC[C@@H]3CC[C@H](NC(=O)CCN4CCCCC4)[C@H](CO)O3)nn2)cc1,nt,nt,0
C[C@H]1CN([C@@H](C)CO)C(=O)c2cc(/C=C/c3ccccc3)cnc2O[C@H]1CN(C)C(=O)c1ccc2c(c1)OCO2,nt,nt,-4
CNC[C@H]1Oc2ccc(N(C)C)cc2C(=O)N([C@H](C)CO)C[C@H]1C,nt,nt,-4
COc1ccc(C=NNC(=S)NN=Cc2ccc(OC)c(OC)c2)cc1OC,0,0,11
COC(CNC(=O)CNC(=S)N(Cc1ccccc1)Cc1cccnc1)OC,1,84*,-3
CN(C)C(=O)[C@H]1[C@H](CO)[C@H]2Cn3c(ccc(C4=CCCCC4)c3=O)[C@@H]1N2C,nt,nt,-4
C[C@H]1CN([C@@H](C)CO)C(=O)Cc2cc(NS(=O)(=O)c3cn(C)cn3)ccc2O[C@@H]1CN(C)CC1CC1,nt,nt,-1
SMILES,CAL PDZ FP-1,CAL PDZ FP-2,ARNT-TACC3 inh
COc1ccc(CC(=O)Nc2ccc(F)c(S(=O)(=O)N3CCOCC3)c2)cc1,-1,nt,5
CCc1ccccc1OCC(=O)Nc1ccc(F)c(S(=O)(=O)N2CCOCC2)c1,0,31*,nt
COc1ccc(CNC(=O)N(C)C[C@@H]2OCc3ccccc3-c3ccccc3C(=O)N([C@H](C)CO)C[C@H]2C)cc1,nt,nt,-18
Cc1ccc(NC2CNC(=O)NC2=O)cc1C (stereo not given),1,-1,-7
O=C(Cc1ccccc1)c1c[nH]c(C(=O)C(Cl)(Cl)Cl)c1,1,168*,-3
COCCNC(=O)c1cc2cc(Br)cc(Br)c2oc1=O,-1,48*,0
C[C@H](NC(=O)C[C@H]1CC[C@H](NC(=O)C2CC2)[C@H](CO)O1)c1ccccc1,nt,nt,-13
N/C(=N\S(=O)(=O)c1cc(C(F)(F)F)cc(C(F)(F)F)c1)c1ccncc1,0,-5,-8
O=C(N/N=C(\Cc1ncc[nH]1)c1ccccc1)c1ccncc1,-2,-3,64*
CCNC(=O)Nc1ccc2c(c1)C(=O)N(C)[C@H]1CC[C@@H](CC(=O)N[C@H](C)c3ccccc3)O[C@H]1CO2,nt,nt,+
C[C@H]1CN([C@@H](C)CO)C(=O)c2cc(-c3cccc(C(=O)N(C)C)c3)cnc2O[C@H]1CN(C)C,nt,nt,-10
Cc1cc(Cl)c(C)c(S(=O)(=O)Oc2ccccc2NC(=O)CCC(=O)O)c1Cl,0,0,28*
Cc1nc(C)c(C(=O)C2=C(O)C(=O)N(CCN3CCOCC3)C2c2ccco2)s1 (stereo not given),-1,-1,49*
COc1ccc(Oc2ccc(/C=C/C(=O)c3ccc(O)cc3)cc2[N+](=O)[O-])cc1,0,61*,20
CN(C)c1ccc(C=c2c3ccccc3n3c2cc(-c2ccccc2)[n+]3C)cc1,24,-14,28
Cc1cc(C)c2oc(=O)cc(CN3CCOCC3)c2c1,0,-3,1
C/C=C/c1ccc2c(c1)O[C@@H](CN(C)Cc1ccccn1)[C@@H](C)CN([C@H](C)CO)S2(=O)=O,nt,nt,7
C[C@@H]1CN([C@H](C)CO)C(=O)c2cc(NC(=O)c3ccccc3)ccc2O[C@@H](C)CCCCO[C@H]1CN(C)S(=O)(=O)c1cn(C)cn1,nt,nt,-19
COCCNC(=O)C[C@H]1CC[C@H]2[C@@H](COc3ccc(NC(=O)c4ccno4)cc3C(=O)N2C)O1,nt,nt,-4
Cc1cccc(NC(=O)CS(=O)(=O)c2c[nH]c3ccccc23)c1C,-2,55*,-1
C[C@@H](NC(=O)C[C@@H]1C=C[C@@H](NC(=O)C2CC2)[C@H](CO)O1)c1ccccc1,nt,nt,6
CCC(c1nnc(SC(C)C(=O)NC2CC2)n1-c1ccc(OC)cc1)N(C)C (stereo not given),1,68*,-3
O=C(COc1ccc(Cl)cc1Cl)Nc1nnc(C2=COCCO2)o1,20,-5,24
C[C@@H]1CCCCO[C@@H](CN(C)C)[C@@H](C)CN([C@@H](C)CO)C(=O)c2cc(NS(=O)(=O)c3ccccc3)ccc2O1,nt,nt,-13
CN(C)C(=O)[C@H]1[C@H](CO)[C@H]2Cn3c(ccc(-c4ccncc4)c3=O)[C@@H]1N2CC1CCCC1,nt,nt,5
SMILES,CAL PDZ FP-1,CAL PDZ FP-2,ARNT-TACC3 inh
CCN(CC)S(=O)(=O)c1cc(OC)ccc1N=Nc1ccc(O)c2ncccc12,0,-3,48*
COc1cc(C(=O)NCCOc2cccc3cccnc23)cc(OC)c1OC,-3,0,1
COc1ccc(S(=O)(=O)N(C)C[C@H]2Oc3ccc(NC(=O)Nc4ccc(F)cc4)cc3C(=O)N([C@@H](C)CO)C[C@@H]2C)cc1,nt,nt,11
COc1ccc(NC(=S)N(CCCN2CCN(C)CC2)Cc2cccs2)cc1,0,nt,85*
CN1CCN(c2ccc(C(=O)c3ccccc3)cc2[N+](=O)[O-])CC1,-1,-5,11
O=C(NC1CCCC1)c1ncn[nH]1,-1,0,22*
Cc1noc(C)c1NC(=O)Nc1ccc2c(c1)CC(=O)N([C@H](C)CO)C[C@H](C)[C@@H](CN(C)CC1CC1)O2,nt,nt,-4
O=C(NCCCn1ccnc1)C(=O)NCC1OCCCN1S(=O)(=O)c1ccc(Cl)cc1 (stereo not given),-1,-6,3
CCOCCc1nnc(NC(=O)CS(=O)(=O)c2ccc(C)cc2)s1,0,93*,-3
